# Screening results as filed in PubChem.
# This excerpt belongs to a sample that is enriched for hits.
# A1 apoptosis 2 = blocks A1, raising caspase activity; MEF A1-2A-BIM cells, caspase-Glo luminescence, 3 h; percent of clofoctol response, DMSO zero; caspase activation, % (test concentration not listed); 24,000 tested, under 10 active; AID 2465; in the data active = caspase activation above about 5.9%
#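 Test system – A1-2A-BIM-expressing MEF cells · Input – 2500 cells/well · Medium – RPMI-1640 growth medium with 10% FBS · Compound dosing – 50 nL pinned compound · Timing – 3 h compound exposure at 37 °C · Technique – Caspase-Glo luminescence (DEVD substrate) · Evaluation – Caspase-3/7 activity from luminescence increase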
# A number is an active result; - = inactive.
SMILES,A1 apoptosis 2
COc1ccc(S(=O)(=O)Nc2ccc3c(c2)C(=O)N([C@H](C)CO)C[C@H](C)[C@H](CN(C)S(=O)(=O)c2ccc(OC)cc2)OCCCC[C@H](C)O3)cc1,-
Cc1ccc(S(=O)(=O)N(C)C[C@@H]2Oc3c(NC(=O)c4nc5ccccc5s4)cccc3C(=O)N([C@@H](C)CO)C[C@H]2C)cc1,-
C[C@@H]1CCCCO[C@@H](CN(C)C(=O)CCCN(C)C)[C@@H](C)CN([C@@H](C)CO)C(=O)c2cc(NS(=O)(=O)c3cccs3)ccc2O1,-
COC(=O)[C@@]1(Cc2ccccc2CN=[N+]=[N-])N=C(c2ccc(OCCCO)cc2)O[C@H]1c1ccccc1,-
[N-]=[N+]=NCc1ccccc1C[C@]1(C(=O)NCC(O)CO)N=C(c2ccc(OCCCO)cc2)O[C@H]1c1ccccc1 (some centres undefined),-
COc1ccc(S(=O)(=O)N(C)C[C@@H]2Oc3c(NS(=O)(=O)c4ccc(C)cc4)cccc3C(=O)N([C@@H](C)CO)C[C@@H]2C)cc1,-
COc1ccc(NC(=O)N(C)C[C@@H]2OCCCC[C@H](C)Oc3ccc(NC(=O)C4CCCCC4)cc3C(=O)N([C@H](C)CO)C[C@H]2C)cc1,-
C[C@H](CO)N1C[C@H](C)[C@@H](CN(C)S(=O)(=O)c2ccc(F)cc2)OCCCC[C@H](C)Oc2ccc(NS(=O)(=O)c3cn(C)cn3)cc2C1=O,-
C[C@@H]1CN([C@@H](C)CO)C(=O)Cc2cc(NC(=O)CCN3CCOCC3)ccc2O[C@H]1CN(C)Cc1ccncc1,-
[N-]=[N+]=NCc1ccccc1C[C@@]1(C(=O)NCC(O)CO)N=C(c2ccc(OCCCO)cc2)O[C@@H]1c1ccccc1 (some centres undefined),5.9
Cc1noc(C)c1NC(=O)N(C)C[C@H]1OCCCC[C@@H](C)Oc2ccc(N(C)C)cc2C(=O)N([C@@H](C)CO)C[C@H]1C,-
C[C@@H]1CN([C@@H](C)CO)C(=O)c2cc(NC(=O)CCN3CCOCC3)ccc2O[C@@H]1CN(C)S(=O)(=O)c1cn(C)cn1,-
C[C@@H]1CN([C@@H](C)CO)C(=O)Cc2cc(NC(=O)Cc3cn(C)c4ccccc34)ccc2O[C@H]1CN(C)S(=O)(=O)c1cccs1,-
CNC[C@H]1Oc2ccc(NC(=O)Nc3ccc(OC)cc3)cc2CC(=O)N([C@H](C)CO)C[C@H]1C,-
CNC[C@H]1Oc2ccc(NC(=O)Nc3cccc4ccccc34)cc2CC(=O)N([C@H](C)CO)C[C@@H]1C,-
Cc1ccc(S(=O)(=O)Nc2ccc3c(c2)C(=O)N([C@@H](C)CO)C[C@@H](C)[C@H](CN(C)C(=O)C2CCCCC2)OCCCC[C@@H](C)O3)cc1,-
COC(=O)C[C@H]1O[C@@]2(C[C@@H]1[Si](C)(C)C)C(=O)N(C)c1ccccc12,-
C[C@@H]1CN([C@H](C)CO)C(=O)c2cccc(NC(=O)Nc3ccccc3)c2O[C@@H]1CN(C)Cc1ccc(-c2ccccc2)cc1,-
COc1ccc(S(=O)(=O)N(C)C[C@H]2Oc3ccc(NC(=O)Nc4ccccc4)cc3C(=O)N([C@@H](C)CO)C[C@H]2C)cc1,-
C[C@@H]1CN([C@@H](C)CO)C(=O)Cc2cc(NC(=O)CCC(F)(F)F)ccc2O[C@H]1CN(C)Cc1ccc(C(F)(F)F)cc1,-
